From ChEMBL document CHEMBL1671796, “Development of non-peptide ligands of growth factor receptor-bound protein 2-SRC homology 2 domain using molecular modeling and NMR spectroscopy” (J Med Chem, 2011) come the findings set out here.

The target in test [1] is T1, Growth factor receptor-bound protein 2 (Homo sapiens, UniProt P62993). In words: Displacement of biotin-Ahx-PSpYVNVQN from Grb2-SH2 at 5 mM by competition binding assay.
Target sequence in this assay (P62993 whole entry, looked up): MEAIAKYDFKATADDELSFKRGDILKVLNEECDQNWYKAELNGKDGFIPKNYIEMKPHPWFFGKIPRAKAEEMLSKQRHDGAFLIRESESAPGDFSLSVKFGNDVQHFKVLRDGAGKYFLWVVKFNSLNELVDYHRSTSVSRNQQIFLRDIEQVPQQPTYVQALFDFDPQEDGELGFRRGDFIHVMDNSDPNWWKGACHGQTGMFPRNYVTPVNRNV
For test [2], the target named is T1, Growth factor receptor-bound protein 2. The test is described as follows: Displacement of biotin-Ahx-PSpYVNVQN from Grb2-SH2 by competition binding assay.
Target sequence in this assay (P62993 whole entry): as the sequence (P62993 whole entry, looked up) above
Test [3] concerns MCF7. The test is described as follows: Cytotoxicity against HER2-negative human MCF7 cells after 24 hrs by MTT assay. It counts as functional, cell-based. The procedure, abridged:
(§1)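 Human breast cancer cells tested at 50 and 100 μM: HER2-positive MCF7 and HER2-negative MCF7 and MDA-231. N1 fibroblasts were run alongside at the same two concentrations.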
Background: Formazan colour is commonly taken as a measure of viable cells.

Test [4] has as its system MDA-MB-231. The test is described as follows: Cytotoxicity against HER2-negative human MDA231 cells after 24 hrs by MTT assay. Type of test: functional, cell-based. Put shortly: as §1
For test [5], the target named is T1, Growth factor receptor-bound protein 2. In words: Inhibition of HER2-Grb2 interaction in HER2-positive human MCF7 cells assessed as decrease in interaction at 50 uM by immunoblotting. It counts as cell-based. Further details: scale not given: the % may be the effect or the level left.
Target sequence in this assay (P62993 whole entry, looked up): as above
Test [6] deals with MCF7. The test is described as follows: Cytotoxicity against HER2-positive human MCF7 cells after 24 hrs by MTT assay. Particulars: MCF7, 24 h. Type of test: functional, cell-based. The procedure, abridged: as §1

The structures appear in SMILES notation. Active and inactive are the calls of the source. No cut-off for these calls is given here. Where only a bound is given, the exact number is not on record here.

One may read the inhibition as the drop in the measured response relative to a control, in per cent. On to `CCCC(=O)N[C@@H](Cc1ccc(OP(=O)(O)O)cc1)C(=O)NCCCN1CCCC1=O`, for which, in test [1], the inhibition was less than 10%.
Molecule `CC(=O)N[C@@H](Cc1ccc(OP(=O)(O)O)cc1)C(=O)NCCCN1CCCC1=O` showed an inhibition in test [1] of less than 10%.
The same measure, in the same setting: next, `CC(=O)N[C@H](Cc1ccc(OP(=O)(O)O)cc1)C(=O)NCCCN1CCCNC1=O`: less than 10%.
In general, IC50 refers to the point on the concentration scale where inhibition reaches its midpoint. Take `CCCC(=O)N[C@@H](Cc1ccc(OP(=O)(O)O)cc1)C(=O)NCCN1CCNC1=O`: the IC50 in test [2] was 1330 µM.
`O=C(N[C@@H](Cc1ccc(OP(=O)(O)O)cc1)C(=O)NCCCN1CCCNC1=O)c1ccccc1` yielded an inhibition in test [1] of less than 10%.
In test [2], `CC(=O)N[C@@H](Cc1ccc(OP(=O)(O)O)cc1)C(=O)NCCCN1CCCNC1=O` had an IC50 of 174 µM.
Turning to `CC(=O)N[C@@H](Cc1ccc(OP(=O)(O)O)cc1)C(=O)NC1(CCN2CCCNC2=O)CCCCC1`, the result in test [3] and in test [4] was inactive. The IC50 in test [2] was determined as 56 µM; in test [6], 100 µM. For the same molecule, the Activity in test [5] turned out to be 30%.
For `CC(=O)NC(Cc1ccc(OP(=O)(O)O)cc1)C(=O)NCCCN1CCCNC1=O` (racemic), the IC50 in test [2] is 2310 µM.
`O=C(O)C[C@@H](Cc1ccc(CP(=O)(O)O)cc1)C(=O)NC1(C(=O)N[C@@H](CC(=O)O)C(=O)NCCCc2cccc3ccccc23)CCCCC1` showed an IC50 in test [2] of 0.008 µM.
Same read-out and setting: next, `CCCC(=O)N[C@@H](Cc1ccc(OP(=O)(O)O)cc1)C(=O)NCCCN1CCCNC1=O`: 314 µM.
Molecule `CC(=O)N[C@@H](Cc1ccc(OP(=O)(O)O)cc1)C(=O)NCCc1cnc[nH]1` displayed an inhibition in test [1] of less than 10%.
On the same count and under the same terms, next, `CC(=O)N[C@@H](Cc1ccc(OP(=O)(O)O)cc1)C(=O)NCCN1CCNC1=O`: less than 10%.
Same read-out and setting: next, `O=C(N[C@@H](Cc1ccc(OP(=O)(O)O)cc1)C(=O)NCCCN1CCCC1=O)c1ccccc1`: less than 10%; `O=C(N[C@@H](Cc1ccc(OP(=O)(O)O)cc1)C(=O)NCCN1CCNC1=O)c1ccccc1`: less than 10%.
